Results taken from ChEMBL document CHEMBL1149254, “The discovery of orally active triaminotriazine aniline amides as inhibitors of p38 MAP kinase” (J Med Chem, 2004).
The source made the active and inactive calls. The rule behind the calls is not given here.

Experiments:
[1] = target: Mitogen-activated protein kinase 14 (Homo sapiens, UniProt Q16539); assay: Inhibition of human p38-alpha expressed in Escherichia coli
[2] = system: THP-1; assay: Inhibition of LPS-induced TNFalpha production in human THP1 cells by ELISA; type: functional, cell-based
Method in brief: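 THP-1 cells grown in RPMI 1640 with 10% FBS, 40000 cells/well. Compound or vehicle was added (1% DMSO final), then LPS at 1 μg/mL final. Cells were incubated overnight at 37 °C, 5% CO2. TNF in the supernatant was measured by sandwich ELISA: anti-human TNF capture, biotinylated polyclonal detection, streptavidin-peroxidase read-out.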

[3] = system: Mus musculus; assay: Inhibition of LPS-induced TNFalpha release in BALB/c mouse at 5 mg/kg, po after 90 mins; type: functional, organism-based; design: dose 5 mg/kg
Method in brief: (§1)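 Female BALB/c mice, 6–8 weeks old. Compound in 100% PEG 300 given by oral gavage 30 min before ip LPS (0.1 mL of 10 μg/mL in PBS). Blood was taken 90 min after LPS and serum TNF-α measured by ELISA. Mean ± SD, n = 8 mice per group.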

[4] = system: Mus musculus; assay: Inhibition of LPS-induced TNFalpha release in po dosed BALB/c mouse after 90 mins; type: functional; settings: 1.5 h; method in brief: as §1
[5] = system: PBMC; assay: Inhibition of LPS-induced TNFalpha production in human PBMC by ELISA; type: functional, cell-based
Method in brief: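 PBMC from healthy donors, isolated on ficoll, plated at 1×10^6 cells/mL in RPMI with 10% FBS. Compound was preincubated for 30 min, then cells were stimulated with 25 ng/mL LPS (final) for 6 h at 37 °C, 5% CO2. Supernatant TNF-α was measured by ELISA.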

[6] = Cytotoxicity against phytohemagglutininin-stimulated human T blast cells at 30 uM after 24 hrs relative to control; type: cell-based; settings: t-cell
Method in brief: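 PBMC T cells (1.25×10^6/mL) stimulated with 5 μg/mL PHA for 4 days to give dividing blasts. Blasts at 1.5×10^6/mL were exposed to 30 μM compound in RPMI with 10% FBS and 0.003% DMSO final, for 24 h at 37 °C, 5% CO2. Viability was read as metabolic activity by AlamarBlue and expressed relative to control.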

[7] = system: Mus musculus; assay: Inhibition of LPS-induced TNFalpha release in BALB/c mouse administered at 10 mg/kg before 30 mins of LPS challenge; type: functional, organism-based; design: dose 10 mg/kg
Method in brief: (§2)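 BALB/c mouse LPS-TNF model. Compound was given at 10 mpk at time points from 30 min to 10 h before LPS challenge, and TNF suppression was assessed at each pretreatment interval.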

[8] = system: Mus musculus; assay: Inhibition of LPS-induced TNFalpha release in BALB/c mouse administered at 10 mg/kg before 2 hrs of LPS challenge; type: functional, organism-based; design: dose 10 mg/kg; method in brief: as §2
[9] = target: Mitogen-activated protein kinase 11 (Homo sapiens, UniProt Q15759); assay: Inhibition of human p38beta
Chain of Mitogen-activated protein kinase 11 (Q15759 whole entry): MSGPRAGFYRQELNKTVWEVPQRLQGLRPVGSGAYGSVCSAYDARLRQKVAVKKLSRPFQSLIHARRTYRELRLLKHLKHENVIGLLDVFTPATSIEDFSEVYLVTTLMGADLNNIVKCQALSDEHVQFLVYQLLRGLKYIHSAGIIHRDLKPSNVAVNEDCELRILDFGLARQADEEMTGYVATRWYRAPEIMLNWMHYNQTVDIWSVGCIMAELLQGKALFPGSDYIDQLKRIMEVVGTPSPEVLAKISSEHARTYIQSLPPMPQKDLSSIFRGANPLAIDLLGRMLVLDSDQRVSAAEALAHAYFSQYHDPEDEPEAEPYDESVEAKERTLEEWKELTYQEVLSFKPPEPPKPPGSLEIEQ

[10] = target: T1, Inhibitor of nuclear factor kappa-B kinase subunit beta (Homo sapiens, UniProt O14920); assay: Inhibition of human IKK2beta
T1 sequence (O14920 whole entry): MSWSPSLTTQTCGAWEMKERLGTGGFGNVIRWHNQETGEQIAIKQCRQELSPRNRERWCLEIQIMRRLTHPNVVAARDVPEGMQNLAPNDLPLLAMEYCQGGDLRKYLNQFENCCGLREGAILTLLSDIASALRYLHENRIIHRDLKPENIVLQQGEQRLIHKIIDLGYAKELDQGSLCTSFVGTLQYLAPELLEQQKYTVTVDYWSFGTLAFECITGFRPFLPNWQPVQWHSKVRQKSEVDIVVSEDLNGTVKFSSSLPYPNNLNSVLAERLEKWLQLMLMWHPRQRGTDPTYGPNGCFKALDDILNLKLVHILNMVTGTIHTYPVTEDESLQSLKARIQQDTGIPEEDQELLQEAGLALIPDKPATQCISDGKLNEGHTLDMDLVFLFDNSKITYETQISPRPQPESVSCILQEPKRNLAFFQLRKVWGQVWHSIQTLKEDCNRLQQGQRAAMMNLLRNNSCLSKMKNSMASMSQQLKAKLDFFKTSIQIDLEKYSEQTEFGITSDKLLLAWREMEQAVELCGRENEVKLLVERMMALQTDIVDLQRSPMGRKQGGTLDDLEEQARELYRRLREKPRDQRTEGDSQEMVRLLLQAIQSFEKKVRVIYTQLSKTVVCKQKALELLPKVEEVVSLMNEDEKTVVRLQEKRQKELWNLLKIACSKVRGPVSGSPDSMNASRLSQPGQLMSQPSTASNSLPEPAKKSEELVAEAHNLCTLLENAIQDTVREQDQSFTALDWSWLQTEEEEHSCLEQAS

[11] = target: MAP kinase-activated protein kinase 2 (Homo sapiens, UniProt P49137); assay: Inhibition of MK2
Chain of MAP kinase-activated protein kinase 2 (P49137 whole entry): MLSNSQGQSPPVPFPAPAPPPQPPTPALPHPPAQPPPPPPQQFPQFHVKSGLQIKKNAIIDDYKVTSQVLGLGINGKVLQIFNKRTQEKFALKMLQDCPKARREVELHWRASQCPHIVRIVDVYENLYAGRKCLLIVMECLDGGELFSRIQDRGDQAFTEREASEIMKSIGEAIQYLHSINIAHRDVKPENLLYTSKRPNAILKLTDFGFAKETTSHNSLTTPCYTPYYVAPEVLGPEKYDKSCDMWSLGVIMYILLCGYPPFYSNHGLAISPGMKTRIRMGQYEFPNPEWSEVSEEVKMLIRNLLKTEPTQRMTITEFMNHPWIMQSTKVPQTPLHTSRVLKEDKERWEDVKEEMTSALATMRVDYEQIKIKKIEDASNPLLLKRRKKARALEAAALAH

[12] = target: T2, Tyrosine-protein kinase JAK3 (Homo sapiens, UniProt P52333); assay: Inhibition of JAK3
T2 sequence (P52333 whole entry): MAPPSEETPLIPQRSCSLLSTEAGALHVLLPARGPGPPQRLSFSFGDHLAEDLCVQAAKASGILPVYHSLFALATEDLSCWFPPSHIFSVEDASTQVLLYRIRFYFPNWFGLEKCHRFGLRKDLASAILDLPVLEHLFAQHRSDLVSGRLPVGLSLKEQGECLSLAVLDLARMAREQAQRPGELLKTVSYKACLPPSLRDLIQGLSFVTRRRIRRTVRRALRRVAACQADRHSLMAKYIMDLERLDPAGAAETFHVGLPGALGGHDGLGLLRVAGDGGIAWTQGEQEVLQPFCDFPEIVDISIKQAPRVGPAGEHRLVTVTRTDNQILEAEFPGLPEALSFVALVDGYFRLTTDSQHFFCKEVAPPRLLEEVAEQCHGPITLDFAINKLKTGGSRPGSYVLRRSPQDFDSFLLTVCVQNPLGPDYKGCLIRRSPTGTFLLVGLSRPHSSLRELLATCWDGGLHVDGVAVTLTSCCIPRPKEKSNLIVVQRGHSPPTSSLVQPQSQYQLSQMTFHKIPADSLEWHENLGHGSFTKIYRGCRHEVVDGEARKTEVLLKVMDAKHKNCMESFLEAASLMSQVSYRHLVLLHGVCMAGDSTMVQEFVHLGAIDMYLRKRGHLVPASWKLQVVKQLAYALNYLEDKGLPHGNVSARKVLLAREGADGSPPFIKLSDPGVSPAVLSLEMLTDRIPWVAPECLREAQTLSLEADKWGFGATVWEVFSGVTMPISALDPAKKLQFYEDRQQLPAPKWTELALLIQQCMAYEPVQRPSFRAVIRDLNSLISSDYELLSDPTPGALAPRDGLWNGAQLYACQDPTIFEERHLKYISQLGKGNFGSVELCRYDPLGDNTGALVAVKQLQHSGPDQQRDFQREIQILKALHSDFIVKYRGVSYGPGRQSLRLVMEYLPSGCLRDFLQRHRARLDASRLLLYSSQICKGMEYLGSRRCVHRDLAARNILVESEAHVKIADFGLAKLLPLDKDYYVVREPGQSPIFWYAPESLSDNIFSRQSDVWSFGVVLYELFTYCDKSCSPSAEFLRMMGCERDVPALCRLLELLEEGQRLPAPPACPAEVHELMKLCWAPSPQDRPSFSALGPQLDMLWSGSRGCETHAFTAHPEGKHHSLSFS

[13] = target: Protein kinase C alpha type (Homo sapiens, UniProt P17252); assay: Inhibition of PKCalpha
[14] = target: Protein kinase C delta type (Homo sapiens, UniProt Q05655); assay: Inhibition of PKCdelta
Chain of Protein kinase C delta type (Q05655 whole entry): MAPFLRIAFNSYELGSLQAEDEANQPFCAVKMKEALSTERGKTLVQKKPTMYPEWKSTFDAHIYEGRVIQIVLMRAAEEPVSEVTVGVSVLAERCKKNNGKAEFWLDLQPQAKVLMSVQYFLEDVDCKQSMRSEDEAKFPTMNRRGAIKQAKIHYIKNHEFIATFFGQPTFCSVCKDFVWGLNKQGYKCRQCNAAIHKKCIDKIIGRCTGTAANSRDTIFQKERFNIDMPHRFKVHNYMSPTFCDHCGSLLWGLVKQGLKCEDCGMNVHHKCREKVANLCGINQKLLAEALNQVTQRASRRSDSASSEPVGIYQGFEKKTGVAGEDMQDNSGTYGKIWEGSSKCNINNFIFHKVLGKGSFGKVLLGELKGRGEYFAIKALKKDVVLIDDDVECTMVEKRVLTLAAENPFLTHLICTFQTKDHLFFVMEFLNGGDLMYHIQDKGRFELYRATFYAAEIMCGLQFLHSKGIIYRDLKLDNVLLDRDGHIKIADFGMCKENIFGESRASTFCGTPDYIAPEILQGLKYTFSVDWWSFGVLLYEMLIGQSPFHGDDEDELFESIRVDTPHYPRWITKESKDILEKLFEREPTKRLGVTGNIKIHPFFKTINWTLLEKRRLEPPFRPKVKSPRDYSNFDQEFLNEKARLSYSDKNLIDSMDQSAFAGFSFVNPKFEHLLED

[15] = target: cAMP-dependent protein kinase (PKA) (Homo sapiens, UniProt P22694+P17612+P22612); assay: Inhibition of PKA; type: protein assay
[16] = target: Tyrosine-protein kinase Lck (Homo sapiens, UniProt P06239); assay: Inhibition of LCK
Chain of Tyrosine-protein kinase Lck (P06239 whole entry): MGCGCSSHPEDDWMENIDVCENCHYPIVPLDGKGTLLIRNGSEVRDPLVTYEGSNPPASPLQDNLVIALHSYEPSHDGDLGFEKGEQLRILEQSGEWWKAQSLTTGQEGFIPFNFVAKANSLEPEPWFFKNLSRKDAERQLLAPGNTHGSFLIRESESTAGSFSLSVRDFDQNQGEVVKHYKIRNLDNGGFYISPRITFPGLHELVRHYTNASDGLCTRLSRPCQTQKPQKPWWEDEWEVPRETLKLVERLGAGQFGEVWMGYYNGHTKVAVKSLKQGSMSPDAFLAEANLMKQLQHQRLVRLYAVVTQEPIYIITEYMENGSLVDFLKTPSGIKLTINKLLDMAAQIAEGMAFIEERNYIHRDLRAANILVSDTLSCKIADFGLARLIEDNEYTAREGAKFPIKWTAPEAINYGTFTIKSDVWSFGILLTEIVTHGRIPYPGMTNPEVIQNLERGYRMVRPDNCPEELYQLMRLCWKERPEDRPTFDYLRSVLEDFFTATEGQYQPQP

[17] = target: T3, Tyrosine-protein kinase ZAP-70 (Homo sapiens, UniProt P43403); assay: Inhibition of Zap70
T3 sequence (P43403 whole entry): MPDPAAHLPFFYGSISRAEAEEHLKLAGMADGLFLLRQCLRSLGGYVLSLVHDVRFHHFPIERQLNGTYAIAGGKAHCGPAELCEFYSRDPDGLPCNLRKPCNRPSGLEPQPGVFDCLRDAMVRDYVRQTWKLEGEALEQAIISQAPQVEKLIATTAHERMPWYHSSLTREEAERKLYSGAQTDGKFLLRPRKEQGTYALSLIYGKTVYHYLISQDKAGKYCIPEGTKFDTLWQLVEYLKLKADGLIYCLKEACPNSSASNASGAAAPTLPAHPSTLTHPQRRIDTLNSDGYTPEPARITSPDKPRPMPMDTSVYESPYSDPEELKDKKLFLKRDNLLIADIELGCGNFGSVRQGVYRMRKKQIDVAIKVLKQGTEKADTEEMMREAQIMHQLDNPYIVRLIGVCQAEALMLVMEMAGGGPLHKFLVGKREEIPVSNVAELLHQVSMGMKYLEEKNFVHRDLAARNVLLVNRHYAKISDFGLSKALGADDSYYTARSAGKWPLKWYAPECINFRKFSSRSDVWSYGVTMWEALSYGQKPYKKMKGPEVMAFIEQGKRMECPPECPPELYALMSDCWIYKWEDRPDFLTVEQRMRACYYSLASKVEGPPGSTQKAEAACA

[18] = target: Vascular endothelial growth factor receptor 2 (Homo sapiens, UniProt P35968); assay: Inhibition of KDR
Chain of Vascular endothelial growth factor receptor 2 (P35968 whole entry): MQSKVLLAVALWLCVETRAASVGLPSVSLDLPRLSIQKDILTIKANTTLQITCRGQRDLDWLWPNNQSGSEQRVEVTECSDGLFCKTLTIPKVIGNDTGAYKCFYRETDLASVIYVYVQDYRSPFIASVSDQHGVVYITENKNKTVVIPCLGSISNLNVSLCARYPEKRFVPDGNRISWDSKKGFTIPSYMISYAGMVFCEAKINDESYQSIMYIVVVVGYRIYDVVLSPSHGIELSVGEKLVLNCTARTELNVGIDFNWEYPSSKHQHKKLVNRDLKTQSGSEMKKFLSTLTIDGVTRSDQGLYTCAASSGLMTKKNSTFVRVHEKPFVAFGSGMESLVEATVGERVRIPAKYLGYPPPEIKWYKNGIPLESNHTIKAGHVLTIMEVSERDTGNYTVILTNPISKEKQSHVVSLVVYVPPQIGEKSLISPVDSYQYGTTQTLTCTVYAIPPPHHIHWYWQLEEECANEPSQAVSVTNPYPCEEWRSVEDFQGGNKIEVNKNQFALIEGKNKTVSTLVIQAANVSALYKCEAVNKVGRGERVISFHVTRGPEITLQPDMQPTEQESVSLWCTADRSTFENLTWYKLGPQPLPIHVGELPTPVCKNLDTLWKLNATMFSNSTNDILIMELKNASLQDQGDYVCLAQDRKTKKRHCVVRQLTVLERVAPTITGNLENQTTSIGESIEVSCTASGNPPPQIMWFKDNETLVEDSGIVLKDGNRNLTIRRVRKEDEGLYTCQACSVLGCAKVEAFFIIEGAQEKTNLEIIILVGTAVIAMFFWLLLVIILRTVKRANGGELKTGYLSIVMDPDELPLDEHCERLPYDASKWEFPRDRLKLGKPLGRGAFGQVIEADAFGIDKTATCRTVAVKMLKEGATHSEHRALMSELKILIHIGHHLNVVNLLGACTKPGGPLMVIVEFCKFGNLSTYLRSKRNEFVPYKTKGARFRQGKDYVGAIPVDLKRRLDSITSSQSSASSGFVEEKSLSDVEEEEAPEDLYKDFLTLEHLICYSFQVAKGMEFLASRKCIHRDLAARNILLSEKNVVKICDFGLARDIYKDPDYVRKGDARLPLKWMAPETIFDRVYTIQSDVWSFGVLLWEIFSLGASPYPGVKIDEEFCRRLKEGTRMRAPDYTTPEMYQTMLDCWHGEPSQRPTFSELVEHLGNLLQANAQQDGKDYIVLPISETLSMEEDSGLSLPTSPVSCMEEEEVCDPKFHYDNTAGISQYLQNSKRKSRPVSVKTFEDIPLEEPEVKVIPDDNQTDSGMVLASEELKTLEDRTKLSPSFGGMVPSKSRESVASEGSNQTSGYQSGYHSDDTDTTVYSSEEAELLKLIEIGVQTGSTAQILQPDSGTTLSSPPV

[19] = Metabolic stability in mouse liver microsomes; type: ADME, Microsome
[20] = system: Liver microsomes; assay: Metabolic stability in human liver microsomes; type: ADME, Microsome
[21] = Clearance in mouse; type: ADME, organism-based; settings: in vivo
[22] = Half life in mouse; type: ADME, organism-based; settings: in vivo
[23] = Bioavailability in mouse; type: ADME, organism-based; settings: in vivo
[24] = system: Rattus norvegicus; assay: Suppression of paw swelling in adjuvant arthritis Lewis rat model at 50 mg/kg, po BID

Chain of Mitogen-activated protein kinase 14 (Q16539 whole entry): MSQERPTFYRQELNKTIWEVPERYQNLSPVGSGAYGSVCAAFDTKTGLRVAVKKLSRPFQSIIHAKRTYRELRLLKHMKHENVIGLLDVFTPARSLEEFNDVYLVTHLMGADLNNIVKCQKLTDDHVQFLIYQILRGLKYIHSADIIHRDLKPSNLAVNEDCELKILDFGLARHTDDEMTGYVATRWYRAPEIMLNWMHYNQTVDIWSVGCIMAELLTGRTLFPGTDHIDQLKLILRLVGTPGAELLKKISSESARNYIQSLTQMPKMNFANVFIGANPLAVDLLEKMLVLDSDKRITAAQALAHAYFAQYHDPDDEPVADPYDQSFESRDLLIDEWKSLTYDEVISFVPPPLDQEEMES

## CONC(=O)c1ccc(C)c(Nc2nc(N(C)CC(C)(C)C)nc(N3CCNCC3)n2)c1
[1]
  IC50: 18 nM
[2]
  IC50: 120 nM

## Cc1ccc(C(N)=O)cc1Nc1nc(N[C@H]2CCNC2)nc(N(C)CC(C)c2ccccc2)n1 (stereo partly specified)
[1]
  IC50: 84 nM
[2]
  IC50: 2600 nM

## CONC(=O)c1ccc(C)c(Nc2nc(N[C@H]3CCNC3)nc(N(C)CC(C)(C)C)n2)c1
[1]
  IC50: 8 nM
[2]
  IC50: 16 nM

## CONC(=O)c1ccc(C)c(Nc2nc(N(C)CC(C)(C)C)nc(N3CCCN(C)CC3)n2)c1
[1]
  IC50: 44 nM
[2]
  IC50: 85 nM
[3]
  Activity: Active
[4]
  ED50: 3 mg/kg
[5]
  IC50: 4.6 nM
[6]
  Activity: 70%
[7]
  Activity: Active
[8]
  Activity: Active
[9]
  IC50: 22 nM
[10]
  IC50: > 10000 nM
[11]
  IC50: > 10000 nM
[12]
  IC50: > 10000 nM
[13]
  IC50: > 10000 nM
[14]
  IC50: > 10000 nM
[15]
  IC50: > 10000 nM
[16]
  IC50: > 10000 nM
[17]
  IC50: > 50000 nM
[18]
  IC50: > 10000 nM
[19]
  Stability: 0.8 nmol/mg/min
[20]
  Stability: 0.2 nmol/mg/min
[21]
  clearance: 107 mL/min/kg
[22]
  half-life: 42 min
[23]
  bioavailability: 8%
[24]
  Activity: 50%

## Cc1ccc(C(N)=O)cc1Nc1nc(N[C@H]2CCNC2)nc(N(C)CC(C)C)n1
[1]
  IC50: 28 nM
[2]
  IC50: 325 nM

## Cc1ccc(C(N)=O)cc1Nc1nc(NCC(C)C)nc(N[C@H]2CCNC2)n1
[1]
  IC50: 73 nM
[2]
  IC50: > 5000 nM

## Cc1ccc(C(=O)NC2CCCC2)cc1Nc1nc(N[C@H]2CCNC2)nc(N(C)CC(C)(C)C)n1
[1]
  IC50: 100 nM
[2]
  IC50: 130 nM

## CONC(=O)c1ccc(C)c(Nc2nc(N(C)CC(C)(C)C)nc(N3CCCNCC3)n2)c1
[1]
  IC50: 52 nM
[2]
  IC50: 131 nM

## CONC(=O)c1ccc(C)c(Nc2nc(N(C)CC(C)(C)C)nc(N3CCN(C)CC3)n2)c1
[1]
  IC50: 57 nM
[2]
  IC50: 158 nM

## Cc1ccc(C(=O)NO)cc1Nc1nc(N[C@H]2CCNC2)nc(N(C)CC(C)(C)C)n1
[1]
  IC50: 16 nM
[2]
  IC50: 150 nM

## Cc1ccc(C(N)=O)cc1Nc1nc(N[C@H]2CCNC2)nc(N(C)CC(C)(C)C)n1
[1]
  IC50: 24 nM
[2]
  IC50: 167 nM

## Cc1ccc(C(N)=O)cc1Nc1nc(NCCc2ccc(F)cc2)nc(N[C@H]2CCNC2)n1
[1]
  IC50: 227 nM
[2]
  IC50: > 5000 nM
